# Measurements collected from several papers.
Compound,tested on,test,test system,setting,measurement,result
CCCCCCCCCCCCCCCC(=O)NS(=O)(=O)Oc1ccc(OC)cc1,Bacillus anthracis,microbial growth,STERNE34F2,,MIC,3.12 µg/mL
CCCCCCCCCC#CCCCCC(=O)O,Leishmania infantum,parasite growth,,promastigote,EC50,102 µM
CC1=NN(CNc2ccc(O)cc2)C(=O)C1=NNn1c(-c2ccccc2)nc2ccccc2c1=O,Vibrio cholerae,"microbial growth, broth dilution",,24 h,MIC,107 µM
OC[C@H]1O[C@@H](n2cnc3c(NC4CCCC4)ncnc32)[C@H](O)[C@@H]1O,,MES seizures,rat,intraperitoneal,ED50,6.7 mg/kg
CCCCCCCCCCCCCCCC(=O)NP(=O)(O)O,Bacillus anthracis,microbial growth,STERNE34F2,,MIC,> 200 µg/mL
CCOC(=O)Nc1ccc(NCc2ccc(F)cc2)cc1N,,MES seizures,rat,oral,ED50,12.1 mg/kg
CC[C@H]1OC(=O)[C@H](C)[C@@H](O[C@H]2C[C@@](C)(OC)[C@@H](O)[C@H](C)O2)[C@H](C)[C@@H](O[C@@H]2O[C@H](C)C[C@H](N(C)C)[C@H]2O)[C@](C)(O)C[C@@H](C)C(=O)[C@H](C)[C@@H](O)[C@]1(C)O,Bacillus anthracis,microbial growth,34F2,,MIC,3.13 µM
CC1=NN(CNc2c(O)c(S(=O)(=O)O)cc3ccccc23)C(=O)C1=NNn1c(-c2ccccc2)nc2ccccc2c1=O,Vibrio cholerae,"microbial growth, broth dilution",,24 h,MIC,83.7 µM
CCCCCCCCCCCC(=O)NP(=O)(O)O,Bacillus anthracis,microbial growth,STERNE34F2,,MIC,> 200 µg/mL
COC[C@@H](NC(C)=O)C(=O)NCc1ccc(OCc2ccccc2)cc1,,MES seizures,rat,oral,ED50,< 10 mg/kg
CN1C(=O)CC(=O)N(c2ccccc2)c2cc(Cl)ccc21,,MES seizures,rat,intraperitoneal,ED50,36.3 mg/kg
CC1=NN(CNc2ccc(Cl)cc2)C(=O)C1=NNn1c(-c2ccccc2)nc2ccccc2c1=O,Vibrio cholerae,"microbial growth, broth dilution",,24 h,MIC,103 µM
O=C(O)c1cn(C2CC2)c2cc(N3CCNCC3)c(F)cc2c1=O,Bacillus anthracis,microbial growth,34F2,,MIC,0.781 µM
C=CCCCCCCCCC(=O)C(F)(F)P(=O)(O)O,Bacillus anthracis,microbial growth,STERNE34F2,,MIC,> 200 µg/mL
CN[C@H](CC(C)C)C(=O)N[C@H]1C(=O)N[C@@H](CC(N)=O)C(=O)N[C@H]2C(=O)N[C@H]3C(=O)N[C@H](C(=O)N[C@H](C(=O)O)c4cc(O)cc(O)c4-c4cc3ccc4O)[C@H](O)c3ccc(c(Cl)c3)Oc3cc2cc(c3O[C@@H]2O[C@H](CO)[C@@H](O)[C@H](O)[C@H]2O[C@H]2C[C@](C)(N)[C@H](O)[C@H](C)O2)Oc2ccc(cc2Cl)[C@H]1O,Bifidobacterium,"microbial growth, agar dilution",,48 h,MIC,2 µg/mL
O=C(CCCCC1CCCCC1)NP(=O)(O)O,Bacillus anthracis,microbial growth,STERNE34F2,,MIC,> 200 µg/mL
CC1=NN(CNc2ccccn2)C(=O)C1=NNn1c(-c2ccccc2)nc2ccccc2c1=O,Vibrio cholerae,"microbial growth, broth dilution",,24 h,MIC,55.2 µM
CCCC(=O)CP(=O)(O)O,Bacillus anthracis,microbial growth,STERNE34F2,,MIC,100 µg/mL
Cn1cnc2nc(NCc3ccc(Cl)c(Cl)c3)[nH]c(=O)c21,Bifidobacterium,"microbial growth, agar dilution",,48 h,MIC,> 32 µg/mL
